Active and inactive are the calls of the source.
Legend:
Escherichia coli [1] = test: Antibacterial activity against Escherichia coli ATCC 25922 assessed as inhibition of bacterial growth by measuring fold increase in MIC compound preincubated at 120 degree C for 1 hr followed by bacterial culture addition and measured after 16 to 18 hrs by TECAN SPARK microplate reader analysis; format: functional; details: time 16-18 hrs
Staphylococcus aureus [2] = test: Induction of ROS generation in Staphylococcus aureus ATCC 29213 assessed as increase in fluorescence intensity incubated for 30 mins by DCFH-DA staining based analysis; format: functional, organism-based
How it was run: (§1)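 Overnight 37 °C cultures washed three times and resuspended in PBS, diluted to OD600 0.1, and mixed with DCFH-DA (5 µM). Treated with a range of compound concentrations for 30 min at 37 °C in the dark. Fluorescence read at Ex 488 / Em 530 nm.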

Staphylococcus aureus [3] = test: Antibacterial activity against Staphylococcus aureus ATCC 29213 assessed as inhibition of bacterial growth by measuring fold increase in MIC compound preincubated at 120 degree C for 1 hr followed by bacterial culture addition and measured after 16 to 18 hrs by TECAN SPARK microplate reader analysis; format: functional; details: time 16-18 hrs
Staphylococcus aureus [4] = test: Antibacterial activity against Staphylococcus aureus ATCC 29213 assessed as inhibition of bacterial growth by measuring fold increase in MIC measured after 16 to 18 hrs in presence of MgCl2 by TECAN SPARK microplate reader analysis; format: functional; details: time 16-18 hrs
How it was run: (§2)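 Salt/serum stability. Exponential-phase bacteria incubated 16–18 h with compound in medium supplemented with 10 mM NaCl, 10 mM KCl, 10 mM MgCl2, 10% DMEM or 10% FBS. Stability judged from the change in MIC.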

Acinetobacter baumannii = test: Antibacterial activity against Acinetobacter baumannii ATCC 19606 assessed as reduction bacterial growth after 16 hrs by TECAN SPARK microplate reader analysis; format: functional
How it was run: (§3)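 Single colony grown overnight in 4 mL TSB at 37 °C, diluted 100-fold and grown to mid-log phase. Compounds 2-fold serially diluted in TSB and mixed 1:1 with bacteria in TSB (1 × 10^6 CFU/mL). Incubated 16 h at 37 °C, then A600 read. MIC taken as the lowest concentration giving complete growth inhibition.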

Staphylococcus aureus [5] = test: Bactericidal activity against Staphylococcus aureus ATCC 29213 assessed as reduction in colony forming units at 4 times of MIC within 15 mins by time-kill kinetics assay; format: functional, organism-based
How it was run: (§4)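 Bacteria grown at 37 °C to mid-log phase and diluted to 1 × 10^6 CFU/mL. […] Mixtures diluted 10^2–10^4-fold and plated on TSB agar; colonies counted after 20 h at 37 °C.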

Staphylococcus aureus [6] = test: Induction of morphological changes in Staphylococcus aureus ATCC 29213 assessed as cellular inclusion leakage at 8 time of MIC for 6 hrs by scanning electron microscopy; format: functional, organism-based
How it was run: (§5)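 Mid-log cells exposed to compound for 6 h at 37 °C alongside untreated controls. Cells pelleted (3000 rpm, 15 min), washed four times in PBS, and fixed with 2.5% glutaraldehyde. Dehydrated through graded ethanol, critical-point dried and gold-coated, then imaged by SEM.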

Escherichia coli [7] = test: Antibacterial activity against Escherichia coli ATCC 25922 assessed as reduction bacterial growth after 16 hrs by TECAN SPARK microplate reader analysis; format: functional; how it was run: as §3
Pseudomonas aeruginosa = test: Antibacterial activity against Pseudomonas aeruginosa CMCC 10104 assessed as reduction bacterial growth after 16 hrs by TECAN SPARK microplate reader analysis; format: functional; how it was run: as §3
Staphylococcus aureus [8] = test: Induction of inner membrane permeabilization in Staphylococcus aureus ATCC 29213 assessed as increase in fluorescence intensity incubated for 1 hr by propidium iodide staining based TECAN SPARK microplate reader analysis; format: functional, organism-based
How it was run: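 Overnight 37 °C cultures resuspended in PBS and diluted to OD600 0.1. Propidium iodide added (5 µM final) for 30 min. Treated with a range of compound concentrations for 1 h in the dark; fluorescence read at Ex 535 / Em 615 nm.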

Staphylococcus aureus [9] = test: Bactericidal activity against Staphylococcus aureus ATCC 29213 assessed as inhibition of bacterial growth at 1 to 4 times of MIC measured within 1 hr mins by time-kill kinetics assay relative to control; format: functional; how it was run: as §4
Escherichia coli [10] = test: Induction of morphological changes in Escherichia coli ATCC 25922 assessed as cell collapse at 8 time of MIC for 6 hrs by scanning electron microscopy; format: functional, organism-based; how it was run: as §5
Escherichia coli [11] = test: Induction of outer membrane permeabilization in Escherichia coli ATCC 25922 assessed as increase in fluorescence intensity at 1 to 4 times of MIC incubated for 1 hr by NPN staining based TECAN SPARK microplate reader analysis; format: functional, organism-based
How it was run: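 Overnight E. coli resuspended in PBS and diluted to OD600 0.1. NPN added (10 µM final) for 30 min. Treated with a range of compound concentrations for 1 h in the dark; fluorescence read at Ex 350 / Em 420 nm.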

Escherichia coli [12] = test: Induction of morphological changes in Escherichia coli ATCC 25922 assessed as cellular inclusion leakage at 8 time of MIC for 6 hrs by scanning electron microscopy; format: functional, organism-based; how it was run: as §5
Staphylococcus aureus [13] = test: Antibacterial activity against Staphylococcus aureus ATCC 29213 assessed as inhibition of bacterial growth by measuring fold increase in MIC measured after 16 to 18 hrs in presence of KCl by TECAN SPARK microplate reader analysis; format: functional; details: time 16-18 hrs; how it was run: as §2
Escherichia coli [14] = test: Antibacterial activity against Escherichia coli ATCC 25922 assessed as inhibition of bacterial growth by measuring fold increase in MIC measured after 16 to 18 hrs in presence of KCl by TECAN SPARK microplate reader analysis; format: functional; details: time 16-18 hrs; how it was run: as §2
Staphylococcus aureus [15] = test: Induction of morphological changes in Staphylococcus aureus ATCC 29213 assessed as cell collapse at 8 time of MIC for 6 hrs by scanning electron microscopy; format: functional, organism-based; how it was run: as §5
Escherichia coli [16] = test: Drug resistance, ratio of MIC for Escherichia coli ATCC 25922 after 25 passages to MIC for Escherichia coli ATCC 25922 after initial exposure; format: functional
How it was run: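 Serial passage resistance selection: after each broth MIC determination, bacteria from the 1/2 MIC well were withdrawn and diluted to 1 × 10^6 CFU/mL for the next MIC measurement. Repeated for 25 passages; MIC after passage 25 compared with the initial MIC.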

Escherichia coli [17] = test: Induction of ROS generation in Escherichia coli ATCC 25922 assessed as fold increase in fluorescence intensity at 0.5 MIC concentration incubated for 30 mins by DCFH-DA staining based analysis; format: functional; details: 0.5 h; how it was run: as §1
Escherichia coli [18] = test: Antibacterial activity against Escherichia coli ATCC 25922 assessed as inhibition of bacterial growth by measuring fold increase in MIC measured after 16 to 18 hrs in presence of MgCl2 by TECAN SPARK microplate reader analysis; format: functional; details: time 16-18 hrs; how it was run: as §2
Escherichia coli [19] = test: Antibacterial activity against Escherichia coli ATCC 25922 assessed as inhibition of bacterial growth by measuring fold increase in MIC compound preincubated at 80 degree C for 1 hr followed by bacterial culture addition and measured after 16 to 18 hrs by TECAN SPARK microplate reader analysis; format: functional; details: time 16-18 hrs

CCCCCCN1C(=O)[C@H](CCCCNC(=N)N)N(Cc2ccc(-c3ccc(CN4C(=O)N(CCCCCC)C(=O)[C@@H]4CCCCNC(=N)N)cc3)cc2)C1=O
3.91 µg/mL: MIC (Escherichia coli [7])
~2: fold change (FC) (Escherichia coli [17])
1: fold change (FC) (Escherichia coli [1]) | fold change (FC) (Staphylococcus aureus [3]) | fold change (FC) (Staphylococcus aureus [4]) | fold change (FC) (Staphylococcus aureus [13]) | fold change (FC) (Escherichia coli [14]) | fold change (FC) (Escherichia coli [18]) | fold change (FC) (Escherichia coli [19])
<=4: Ratio (Escherichia coli [16])
active: Activity (Staphylococcus aureus [2]) Dose-Dependent Effect | Activity (Staphylococcus aureus [5]) | Activity (Staphylococcus aureus [6]) | Activity (Staphylococcus aureus [8]) Dose-Dependent Effect | Activity (Escherichia coli [10]) | Activity (Escherichia coli [11]) | Activity (Escherichia coli [12]) | Activity (Staphylococcus aureus [15])
100%: inhibition (INH) (Staphylococcus aureus [9])
15.6 µg/mL: MIC (Acinetobacter baumannii) | MIC (Pseudomonas aeruginosa)

— ChEMBL document CHEMBL5576109, “Hydantoin derivative dimers as broad-spectrum antimicrobial agents against ESKAPE pathogens with enhanced killing rate and stability” (RSC Med Chem, 2024)
